Assay results: publication PMC3032042 (Chemico-biological interactions, 2010)
“Also recorded” adds a separate entry of the source. Where two headings read alike, the source gives them in different places.

Key:
rSULT1A1 [1] = target: T1, rSULT1A1 (Rattus norvegicus, UniProt P17988); assay: Kd of OHPCBs with rSULT1A1 by displacement of ANS; assay type: binding
Outline: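 Recombinant rat enzyme (E. coli-expressed, PAP-agarose purified), DTT removed by gel filtration, pretreated with 1 mM GSH or GSSG for 1 h at 25 °C under argon. Enzyme at 0.34 µM in 0.25 M potassium phosphate pH 7.0, held 2 min at 37 °C under argon. ANS added (10 µM final), then titrated with test compound in ethanol. Fluorescence ex 380/em 465 nm. Duplicates; one-site fit corrected for non-specific ANS binding.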

rSULT1A1 [2] = target: T1, rSULT1A1; assay: Sulfation of OHPCBs catalyzed by rSULT1A1; assay type: biochemical; conditions: standard assay conditions (reduced enzyme)
Outline: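 Rat SULT1A1 expressed in E. coli BL21(DE3) from pET-3c and purified on PAP-agarose affinity column. Reaction at 37 °C: 0.25 M potassium phosphate pH 7.0, 200 µM PAPS, 7.5 mM 2-mercaptoethanol, 10 µM test compound added in acetone (3.3% v/v final). Started with 0.75 µg enzyme, stopped with methanol after 6 min. Sulfation rate from HPLC of substrate-dependent PAP formation.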

rSULT1A1-PAP complex = rSULT1A1-PAP complex (Rattus norvegicus, UniProt P17988); assay: Kd of OHPCBs with the rSULT1A1-PAP complex by displacement of ANS; assay type: binding
rSULT1A1-PAP complex, sequence (P17988 whole entry, one chain of several): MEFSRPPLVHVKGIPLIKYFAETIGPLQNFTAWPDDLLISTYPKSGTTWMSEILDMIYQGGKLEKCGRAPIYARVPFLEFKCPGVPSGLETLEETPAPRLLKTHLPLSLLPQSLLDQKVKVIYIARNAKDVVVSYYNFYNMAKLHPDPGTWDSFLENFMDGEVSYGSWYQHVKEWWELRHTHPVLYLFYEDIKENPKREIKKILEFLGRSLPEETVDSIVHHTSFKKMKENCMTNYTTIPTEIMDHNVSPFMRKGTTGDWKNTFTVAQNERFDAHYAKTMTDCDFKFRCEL
Outline: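 DTT-free recombinant rat enzyme pretreated with 1 mM GSH or GSSG for 1 h at 25 °C under argon. Enzyme at 0.34 µM in 0.25 M potassium phosphate pH 7.0, held 2 min at 37 °C under argon. ANS added (10 µM final), then 0.27 mM PAP to form the complex, then titrated with test compound in ethanol. Read at ex 380/em 465 nm. Duplicates; one-site fit corrected for non-specific ANS binding.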

rSULT1A1 [3] = target: T1, rSULT1A1; conditions: cited from earlier work; for IC50: rSULT1A1 with all cysteines in the thiol form, 2-naphthol as the substrate; for inhibitor status with rSULT1A1: standard assay conditions, reduced rSULT1A1
rSULT1A1 [4] = target: T1, rSULT1A1; conditions: GSSG-pretreated enzyme; cited from earlier work
rSULT1A1 [5] = target: T1, rSULT1A1; assay: Binding of TNP-AMP and PAP to rSULT1A1
Outline: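 Recombinant rat enzyme (expressed in E. coli BL21(DE3), purified on PAP-agarose) at 0.34 µM in potassium phosphate pH 7.0, 37 °C, in a quartz cuvette. Titrated with TNP-AMP and the fluorescence increase recorded (ex 435/em 545 nm). PAP titration then displaced TNP-AMP, and the fluorescence decrease was recorded. Kd from a single-site binding fit corrected for non-specific binding.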

[6] = read-out: Kd values for OHPCBs with rSULT1A1, Without PAP, GSH, enzyme pretreated with 1 mM GSH, pH 7.0, 37 °C
[7] = read-out: Kd values for OHPCBs with rSULT1A1, Without PAP, GSSG, enzyme pretreated with 1 mM GSSG, pH 7.0, 37 °C
[8] = read-out: Kd values for OHPCBs with rSULT1A1, With 0.27 mM PAP, GSH, enzyme pretreated with 1 mM GSH, pH 7.0, 37 °C
[9] = read-out: Kd values for OHPCBs with rSULT1A1, With 0.27 mM PAP, GSSG, enzyme pretreated with 1 mM GSSG, pH 7.0, 37 °C

T1 sequence (P17988 whole entry): as the sequence (P17988 whole entry, one chain of several) above

## Oc1ccc(-c2ccc(Cl)c(Cl)c2)cc1 [4’-OH PCB 12]
rSULT1A1 [1]; [6]
  Kd: 4000 ± 800 nM
rSULT1A1 [1]; [7]
  Kd: 2500 ± 700 nM
rSULT1A1 [2]
  substrate status with rSULT1A1: substrates for rSULT1A1
rSULT1A1-PAP complex; [8]
  Kd: 3100 ± 10 nM
rSULT1A1-PAP complex; [9]
  Kd: 4600 ± 1200 nM

## Oc1ccc(-c2ccccc2Cl)cc1Cl [4’-OH PCB 6]
rSULT1A1 [1]; [6]
  Kd: 660 ± 200 nM
rSULT1A1 [1]; [7]
  Kd: 500 ± 100 nM
rSULT1A1 [3]
  IC50: 23000 nM
rSULT1A1-PAP complex; [8]
  Kd: 880 ± 30 nM
rSULT1A1-PAP complex; [9]
  Kd: 720 ± 10 nM
rSULT1A1 [4]
  substrate status with GSSG-pretreated (oxidized) rSULT1A1: converted from inhibitors to substrates

## Oc1ccc(-c2cc(Cl)cc(Cl)c2)cc1Cl [4’-OH PCB 36]
rSULT1A1 [3]
  inhibitor status with rSULT1A1: relatively weak inhibitors
rSULT1A1 [4]
  substrate status with GSSG-pretreated (oxidized) rSULT1A1: substrates for oxidized rSULT1A1

## Oc1c(Cl)cc(-c2ccc(Cl)cc2Cl)cc1Cl [4’-OH PCB 68]
rSULT1A1 [1]; [6]
  Kd: 670 ± 100 nM
rSULT1A1 [1]; [7]
  Kd: 530 ± 100 nM
rSULT1A1 [3]
  IC50: 850 nM
  inhibitor status with rSULT1A1: inhibitors of the enzyme
rSULT1A1-PAP complex; [8]
  Kd: 470 ± 20 nM
rSULT1A1-PAP complex; [9]
  Kd: 400 ± 40 nM
rSULT1A1 [4]
  substrate status with GSSG-pretreated (oxidized) rSULT1A1: non-substrates for GSSG-pretreated enzyme

## Oc1ccc(Cl)cc1-c1ccc(Cl)c(Cl)c1 [6’-OH PCB 35]
rSULT1A1 [1]; [6]
  Kd: 65000 ± 32000 nM
rSULT1A1 [1]; [7]
  Kd: 117000 ± 36000 nM
rSULT1A1 [2]
  substrate status with rSULT1A1: substrates for rSULT1A1
rSULT1A1-PAP complex; [8]
  Kd: 3700 ± 10 nM
rSULT1A1-PAP complex; [9]
  Kd: 3600 ± 1300 nM

## Oc1c(Cl)cc(-c2ccccc2Cl)cc1Cl [4-OH PCB 34]
rSULT1A1 [1]; [6]
  Kd: 370 ± 10 nM
rSULT1A1 [1]; [7]
  Kd: 230 ± 10 nM
rSULT1A1 [3]
  IC50: 340 nM
  inhibitor status with rSULT1A1: inhibitors of the enzyme
rSULT1A1-PAP complex; [8]
  Kd: 490 nM
rSULT1A1-PAP complex; [9]
  Kd: 540 ± 10 nM
rSULT1A1 [4]
  substrate status with GSSG-pretreated (oxidized) rSULT1A1: non-substrates for GSSG-pretreated enzyme

## Oc1ccc(-c2ccc(Cl)cc2Cl)cc1Cl [4’-OH PCB 25]
rSULT1A1 [3]
  inhibitor status with rSULT1A1: the weakest inhibitor

## Oc1ccc(-c2ccc(Cl)c(Cl)c2)cc1Cl [4’-OH PCB 35]
rSULT1A1 [1]; [6]
  Kd: 3600 ± 900 nM
rSULT1A1 [1]; [7]
  Kd: 1600 ± 400 nM
rSULT1A1 [2]
  substrate status with rSULT1A1: substrates for rSULT1A1; also recorded: the weakest substrate
rSULT1A1-PAP complex; [8]
  Kd: 1600 ± 100 nM
rSULT1A1-PAP complex; [9]
  Kd: 1700 ± 100 nM

## Oc1ccc(-c2ccc(Cl)c(Cl)c2)c(Cl)c1 [4’-OH PCB 33]
rSULT1A1 [1]; [6]
  Kd: 2000 ± 100 nM
rSULT1A1 [1]; [7]
  Kd: 2500 ± 400 nM
rSULT1A1 [3]
  IC50: 26000 nM
  inhibitor status with rSULT1A1: relatively weak inhibitors
rSULT1A1-PAP complex; [8]
  Kd: 2000 ± 10 nM
rSULT1A1-PAP complex; [9]
  Kd: 2400 ± 40 nM
rSULT1A1 [4]
  substrate status with GSSG-pretreated (oxidized) rSULT1A1: converted from inhibitors to substrates; also recorded: substrates for oxidized rSULT1A1

## Oc1ccc(-c2cc(Cl)ccc2Cl)cc1 [4’-OH PCB 9]
rSULT1A1 [1]; [6]
  Kd: 12000 ± 4000 nM
rSULT1A1 [1]; [7]
  Kd: 7100 ± 1300 nM
rSULT1A1 [2]
  substrate status with rSULT1A1: substrates for rSULT1A1
rSULT1A1-PAP complex; [8]
  Kd: 3100 ± 1500 nM
rSULT1A1-PAP complex; [9]
  Kd: 3300 ± 100 nM

## Nc1ncnc2c1ncn2[C@@H]1O[C@H](COP(=O)(O)O)[C@@H](OP(=O)(O)O)[C@H]1O [PAP, Adenosine 3’,5’-diphosphate]
rSULT1A1 [5]; Kd of PAP displacing TNP-AMP bound to rSULT1A1, 0.34 µM rSULT1A1, pH 7.0, 37°C, Figure 4B
  Kd: 2600 nM

## 2'-(or-3')-O-(trinitrophenyl)adenosine 5'-monophosphate [TNP-AMP]
rSULT1A1 [5]; read-out: Kd of TNP-AMP binding to rSULT1A1, 0.34 µM rSULT1A1, potassium phosphate buffer pH 7.0, 37°C, fluorescence at 545 nm
  Kd: 6500 nM

## Oc1c(Cl)cc(-c2ccccc2)cc1Cl [4-OH PCB 14]
rSULT1A1 [1]; [6]
  Kd: 260 ± 30 nM
rSULT1A1 [1]; [7]
  Kd: 220 ± 20 nM
rSULT1A1 [3]
  IC50: 270 nM
rSULT1A1-PAP complex; [8]
  Kd: 400 ± 50 nM
rSULT1A1-PAP complex; [9]
  Kd: 290 ± 40 nM
rSULT1A1 [4]
  substrate status with GSSG-pretreated (oxidized) rSULT1A1: converted from inhibitors to substrates
